Experimental data from PubChem BioAssay AID540295 (The Scripps Research Institute Molecular Screening Center, 2011).
In all, about 360,000 compounds went through this assay and about 1,700 (0.47%) were called active.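 Rule for the calls: active = inhibition above its plate's cutoff, the mean of tested wells on that plate plus 3 SD (cut at about 29% in these data); inactive = the rest.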 The entries come from a sample that favours actives as a whole.

Target: Melanocortin receptor 4 (Homo sapiens) (UniProt P32245)
Sequence (P32245 whole entry, looked up): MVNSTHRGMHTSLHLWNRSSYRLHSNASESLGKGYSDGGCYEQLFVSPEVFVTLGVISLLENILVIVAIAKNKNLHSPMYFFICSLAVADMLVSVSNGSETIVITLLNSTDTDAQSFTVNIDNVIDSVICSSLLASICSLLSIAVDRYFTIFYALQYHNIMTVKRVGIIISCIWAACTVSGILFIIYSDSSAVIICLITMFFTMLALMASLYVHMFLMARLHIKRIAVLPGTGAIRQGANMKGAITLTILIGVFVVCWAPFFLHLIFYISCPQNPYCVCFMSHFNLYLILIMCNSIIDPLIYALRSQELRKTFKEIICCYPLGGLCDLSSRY
Test: MC4R antagonists of cAMP signaling, primary screen, cell-based, TR-FRET, antagonist arm of biased-ligand search (AID 540295);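 note: 0% = Melanotan II alone and 100% = Melanotan II plus saturating MCL0020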
Conditions: MC4R-expressing cells, MTII-stimulated cAMP, LANCE TR-FRET; at 6.5 µM; hits give high values
In short: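 material = U2OS cells stably expressing human melanocortin 4 receptor (MC4R) | also added = Melanotan II challenge | dosing = single nominal compound dose of 6.5 µM | detection = TR-FRET with Eu-cAMP and labeled anti-cAMP, 671 nm | replication = singlicate | timing = compound 30 min, challenge 1 h, detection 1 h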

Structure (SMILES) | inhibition
c1ccc(-n2cccc2)c(N2CCCCC2)c1 | 4.15% (inactive)
Cc1ccc(S(=O)(=O)N(C)CC(=O)OCC(=O)N2CC(=O)Nc3ccccc32)cc1 | 33.9% (active)
Cc1ccc(C(C(=O)NCC2CCCO2)N(C(=O)c2snc(C(N)=O)c2N)c2ccc(C(C)C)cc2)o1 (centres undefined) | 29.1% (active)
C#Cc1cc(N2CCN(C(=O)c3ccoc3)CC2)n2nc(-c3cccc(Cl)c3)cc2n1 | 32.1% (active)
O=C1C=CC(=O)N1c1ccc(N2CCCCC2)cc1 | 43.8% (active)
CCOC(=O)C(C)n1cnc2sc(C)c(C)c2c1=O (centres undefined) | 31.2% (active)
O=C(Cc1ccccc1)Nc1c(C(=O)N2CCCCCC2)cnn1-c1ccccc1 | 1.13% (inactive)
CC(=O)c1ccccc1NC(=O)COC(=O)C1COc2ccccc2O1 (centres undefined) | 16.3% (inactive)
Cc1ccc(NC(=O)c2c(NC(=O)CCC(=O)O)sc3c2CCCCC3)cc1 | 32% (active)
COc1ccc(C(C)C)cc1S(=O)(=O)Nc1ncn[nH]1 | 32.9% (active)
FC(F)Oc1ccccc1NC(=S)Nc1cccc(Cl)c1Cl | 0.43% (inactive)
O=C(COC(=O)c1cnc(Cl)c(Cl)c1)NCc1ccco1 | 10.1% (inactive)
Cn1c(SCc2c(F)cccc2Cl)nnc1-c1cnccn1 | -3.89% (inactive)
COc1ccnc(Oc2ccccc2)n1 | 0.1% (inactive)
COc1ccc2sc(-c3ccc(S(C)(=O)=O)cc3)c(C#Cc3cncn3C)c2c1 | 12.3% (inactive)
CC(OC(=O)CCCc1c[nH]c2ccccc12)C(=O)Nc1ccc(S(N)(=O)=O)cc1 (centres undefined) | -3.17% (inactive)
CN(CC(=O)NNC(=O)CNC(=O)c1ccccc1Cl)S(=O)(=O)c1ccc(Cl)cc1 | 2.86% (inactive)
COc1cc(S(=O)(=O)Nc2ncn[nH]2)ccc1Cl | 3.99% (inactive)
COc1ccc(C(=O)OCC(=O)NCC2CCCO2)cc1[N+](=O)[O-] (centres undefined) | 1.35% (inactive)
CC(=O)N(Cc1cccs1)C1CCOC(C)(C)C1 (centres undefined) | -3.32% (inactive)

Structure (SMILES) | inhibition
Cc1nc(N2CCN(c3ccccn3)CC2)c2c(C)c(C(=O)Nc3ccc(F)c(Cl)c3)sc2n1 | 5.05% (inactive)
CCCCC1N2CC3([N+](=O)[O-])CN1CC([N+](=O)[O-])(C2)C3(C)C (centres undefined) | 1.22% (inactive)
O=C(Nc1nccs1)c1cc(S(=O)(=O)N2CCOCC2)c(Cl)cc1Cl | 35.1% (active)
O=C(NCC1CCN(Cc2ccccc2Cl)CC1)Nc1cccc(Cl)c1 | 29.6% (active)
CC1(C)CC(N2CCN(C(c3ccccc3)c3ccccc3)CC2)=CC(=[N+]2CCCCC2)C1 | 5.45% (inactive)
COc1ccc(-c2ccc(CCC(=O)O)n2-c2ccc(O)cc2)cc1 | 1% (inactive)
COc1ccccc1-c1n[nH]c2c1[C@H](C)CC[C@H]2C(C)C | 10% (inactive)
COc1cc(C(=O)NCc2ccc(-n3cccc3)cc2)cc(OC)c1OC | 5.76% (inactive)
CC(=O)NC12CC3CC(C1)CC(C(=O)N1CCN(C(=O)c4ccco4)CC1)(C3)C2 | -0.56% (inactive)
CCOC(=O)CSc1nc(C)c(Oc2ccc(Cl)cc2Cl)c(=O)[nH]1 | 5.59% (inactive)
NC(=O)COc1ccc(C23CC4CC(CC(C4)C2)C3)cc1 | -2.25% (inactive)
CC(=O)Nc1cccc(-c2cc(NC(C)=O)c3ncc(-c4ccccc4)n3c2)c1 | 9.96% (inactive)
CCOC(=O)COc1nc(C)cc(C(F)(F)F)c1C#N | -2.8% (inactive)
O=C(c1ccc2c(c1)C(=O)N(c1ccc(Cl)cc1)C2=O)N1CCN(c2ccccn2)CC1 | 7.23% (inactive)
O=C(COC(=O)Cn1cnc2ccccc2c1=O)NCC12CC3CC(CC(C3)C1)C2 | 29.2% (active)
S=C(NC1CCCCC1)NN1CCOCC1 | 7.17% (inactive)
COc1ccc(S(=O)(=O)N2CCOC2CNC(=O)C(=O)NCc2ccc(F)cc2)cc1 (centres undefined) | 5.37% (inactive)
Cc1ccccc1SCC(=O)OCC(=O)N1CC(=O)Nc2ccccc21 | 0.86% (inactive)
CCC1(C)Cc2c(sc3[nH]c(=S)n(Cc4ccccc4)c(=O)c23)CO1 (centres undefined) | 3.15% (inactive)
NC(=O)c1ccc(NC(=O)COC(=O)C(Cc2ccccc2)NC(=O)c2ccccc2)cc1 (centres undefined) | 11% (inactive)

Structure (SMILES) | inhibition
N#CC1=C(N)Oc2[nH]c(=S)[nH]c(=O)c2C12C(=O)Nc1ccccc12 (centres undefined) | -0.32% (inactive)
NC1=NC2(CCCCC2)N(c2ccc(F)cc2F)C(N)=N1 | 1.15% (inactive)
CC(=O)Nc1ccc(Sc2ccccc2C(=O)N2CCCC2)cn1 | 32% (active)
Cc1nnc(N/N=C/c2ccccn2)[nH]c1=O | -1.07% (inactive)
COC(=O)C1=C(C)N(C)C(=O)NC1c1ccc([N+](=O)[O-])o1 (centres undefined) | -8.39% (inactive)
Cc1c(CCC(=O)O)c(=O)oc2c(C)c(OCc3ccccc3Cl)ccc12 | 17.1% (inactive)
COCC(=O)Nc1c(C(=O)N2CCCC2)oc2ccccc12 | 2.6% (inactive)
COc1ccc(-n2nc(C(=O)Nc3cc(OC)c(OC)c(OC)c3)c3ccccc3c2=O)c(OC)c1 | 31.6% (active)
O=C(O)c1ccc2c(=O)n3c(nc2c1)/C(=C/c1ccc(Cl)c([N+](=O)[O-])c1)CC3 | 0.52% (inactive)
CCO[C@H]1OC(C(=O)Nc2ccccc2)=C[C@@H](C2CC2)[C@@H]1CCCO | 8.5% (inactive)
O=C(N/N=C\C1CC=CCC1)c1ccc(Br)o1 (centres undefined) | 6.38% (inactive)
CCc1nc2c(OCCOc3ccccc3)cccn2c1N(C)C(=O)c1cccs1 | -6.4% (inactive)
CC(C(=O)O)n1cnc2sc3c(c2c1=O)CCCC3 (centres undefined) | -7.65% (inactive)
CC1(C)Cc2ccccc2-c2[nH]c(=S)[nH]c(=O)c21 | 31.3% (active)
CC(Sc1ccc(S(=O)(=O)N2CCN(C)CC2)cn1)C(=O)NC1CCCC(C)C1C (centres undefined) | -2.08% (inactive)
O=C(NCCc1c[nH]c2ccccc12)c1cccc(Br)c1 | 31.5% (active)
CCc1nnc(NC(=O)[C@@H](NC(=O)c2cccc(C)c2)C(C)C)s1 | 2.22% (inactive)
CCCCn1nc(C(=O)N2CCc3ccccc32)c2ccccc2c1=O | 9.32% (inactive)
CNC(=O)C[C@H]1C(=O)N(c2ccc(OC)cc2)C[C@@H]1Cc1ccccc1 | -3.72% (inactive)
